Test results: ChEMBL document CHEMBL1148785, “Second generation tetrahydroquinoline-based protein farnesyltransferase inhibitors as antimalarials” (J Med Chem, 2007)

How the values were obtained:
Plasmodium falciparum [1] = experiment: Antimalarial activity against Plasmodium falciparum 3D7; format: functional; details: Plasmodium falciparum, 3D7; read-out: ED50 (the source's name)
Summary of the method: (§1)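 Asynchronous culture in type A+ erythrocytes at 0.5% parasitemia and 0.5% hematocrit, grown in RPMI-1640 with 20% heat-inactivated human A+ plasma. Compound was serially diluted from a top final 5 µM, with DMSO vehicle as 100% growth. Plates ran 48 h at 37 °C under 5% CO2/5% O2/90% N2, then [3H]-hypoxanthine (0.3 µCi) for 24 h. Filter-harvested counts were corrected for the uninfected-RBC background. ED50 by linear regression; duplicates averaged.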

Plasmodium falciparum [2] = experiment: Inhibition of Plasmodium falciparum protein farnesyltransferase at 0.5 nM by scintillation proximity assay
Plasmodium falciparum [3] = experiment: Inhibition of Plasmodium falciparum protein farnesyltransferase at 5 nM by scintillation proximity assay
Plasmodium falciparum [4] = experiment: Inhibition of Plasmodium falciparum protein farnesyltransferase at 50 nM by scintillation proximity assay
Plasmodium falciparum [5] = experiment: Antimalarial activity against Plasmodium falciparum K1; format: functional; details: Plasmodium falciparum, K1; read-out: ED50 (the source's name); summary of the method: as §1

Structure (SMILES) | EC50 (Plasmodium falciparum [1]) | inhibition (Plasmodium falciparum [2]) | inhibition (Plasmodium falciparum [3]) | inhibition (Plasmodium falciparum [4]) | EC50 (Plasmodium falciparum [5])
Cn1cncc1CN1CC(N(CC2CCN(C(=O)c3ccco3)CC2)S(=O)(=O)c2ccccn2)Cc2cc(C#N)ccc21 (stereo not given) | 80 nM | 92% | 51% | 92% | 93 nM
CN(C)C(=O)N1CCC(CN(C2Cc3cc(C#N)ccc3N(Cc3cncn3C)C2)S(=O)(=O)c2ccccn2)CC1 (stereo not given) | 13 nM | 94% | 35% | 100% | 11.5 nM
Cn1cnc(S(=O)(=O)N(CCCN)C2Cc3cc(C#N)ccc3N(Cc3cncn3C)C2)c1 (stereo not given) | > 5000 nM | 5% | 5% | 60% | 4600 nM
Cn1cncc1CN1CC(N(CCCCON2C(=O)c3ccccc3C2=O)S(=O)(=O)c2ccccn2)Cc2cc(C#N)ccc21 (stereo not given) | 2150 nM | 0% | 32% | 84% | 1420 nM
Cn1cncc1CN1CC(N(Cc2cccc(C(=O)O)n2)S(=O)(=O)c2ccccn2)Cc2cc(C#N)ccc21 (stereo not given) | 1000 nM | 24% | 81% | 97% | 800 nM
Cn1cnc(S(=O)(=O)N(CCN2CCCC2=O)C2Cc3cc(C#N)ccc3N(Cc3cncn3C)C2)c1 (stereo not given) | 87 nM | 0% | 65% | 99% | 60 nM
Cn1cnc(S(=O)(=O)N(Cc2ccc3c(c2)OCCS3(=O)=O)C2Cc3cc(C#N)ccc3N(Cc3cncn3C)C2)c1 (stereo not given) | 20 nM | 66% | 99% | 99% | < 20 nM
Cn1cnc(S(=O)(=O)N(CCc2ccccc2)C2Cc3cc(C#N)ccc3N(Cc3cncn3C)C2)c1 (stereo not given) | 9 nM | 82% | 96% | 97% | 10 nM
Cn1cnc(S(=O)(=O)NC2Cc3cc(-c4ccccc4)ccc3N(Cc3cncn3C)C2)c1 (stereo not given) | 3500 nM | 14% | 31% | 80% | > 5000 nM
COC(=O)N1CCC(CN(C2Cc3cc(C#N)ccc3N(Cc3cncn3C)C2)S(=O)(=O)c2ccc(NC(C)=O)cc2)CC1 (stereo not given) | 1800 nM | 0% | 6% | 65% | 2000 nM
Cn1cnc(S(=O)(=O)N(Cc2cccnc2)C2Cc3cc(C#N)ccc3N(Cc3cncn3C)C2)c1 (stereo not given) | 70 nM | 17% | 89% | 99% | 210 nM
CN(CCCCN(C1Cc2cc(C#N)ccc2N(Cc2cncn2C)C1)S(=O)(=O)c1ccccn1)C(=O)OC(C)(C)C (stereo not given) | 320 nM | 27% | 78% | 98% | 270 nM
Cn1cnc(S(=O)(=O)N(CCN)C2Cc3cc(C#N)ccc3N(Cc3cncn3C)C2)c1 (stereo not given) | > 5000 nM | 0% | 15% | 72% | > 5000 nM
Cn1cncc1CN1CC(N(CC2CCN(C(=O)N3CCCCC3)CC2)S(=O)(=O)c2ccccn2)Cc2cc(C#N)ccc21 (stereo not given) | 140 nM | 62% | 14% | 94% | 200 nM
Cn1cnc(S(=O)(=O)N(Cc2cccc3nsnc23)C2Cc3cc(C#N)ccc3N(Cc3cncn3C)C2)c1 (stereo not given) | 60 nM | 18% | 94% | 99% | 230 nM
Cn1cnc(S(=O)(=O)N(CCCCN2C(=O)c3ccccc3C2=O)C2Cc3cc(C#N)ccc3N(Cc3cncn3C)C2)c1 (stereo not given) | 40 nM | 90% | 96% | 97% | 130 nM
COC(=O)NCCCN(C1Cc2cc(C#N)ccc2N(Cc2cncn2C)C1)S(=O)(=O)c1cn(C)cn1 (stereo not given) | 19 nM | 61% | 96% | 100% | 17 nM
CCN(CCCCN(C1Cc2cc(C#N)ccc2N(Cc2cncn2C)C1)S(=O)(=O)c1ccccn1)C(=O)OC (stereo not given) | 250 nM | 26% | 69% | 89% | 600 nM
C/C=C/C=C\C=C\CN(C1Cc2cc(C#N)ccc2N(Cc2cncn2C)C1)S(=O)(=O)c1ccccn1 (stereo not given) | 700 nM | 32% | 87% | 98% | 700 nM
Cn1cncc1CN1CC(N(CC2CCN(C(=O)Nc3ccc(Br)cc3)CC2)S(=O)(=O)c2ccccn2)Cc2cc(C#N)ccc21 (stereo not given) | 3000 nM | 0% | 0% | 38% | 2800 nM
